In ChEMBL document CHEMBL5230178, “6-Bromoindirubin-3'-oxime derivatives are highly active colistin adjuvants against Klebsiella pneumoniae” (RSC Med Chem, 2023):
Active and inactive are the calls of the source. No cut-off for these calls is given here.

Key:
Klebsiella pneumoniae [1] = experiment: Antibacterial activity against Klebsiella pneumoniae B9 assessed as inhibition of bacterial growth incubated for 16 hrs by broth microdilution method; assay type: functional
Outline: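 Broth microdilution in CAMHB. Six-hour culture diluted to 5×10^5 CFU/mL, compound added from DMSO stock, two-fold serial dilution. MIC is the lowest concentration giving 90% growth inhibition versus untreated wells. Run in duplicate, repeated at least twice.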

Klebsiella pneumoniae [2] = experiment: Potentiation of colistin-induced antibacterial activity against colistin resistant Klebsiella pneumoniae B9 assessed as colistin MIC at 5 uM incubated for 16 hrs by broth microdilution method; assay type: functional
Outline: (§1)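 Bacteria grown 6 h in CAMHB, diluted to 5×10^5 CFU/mL. Fixed adjuvant concentration added from DMSO stock; an undosed aliquot gives the colistin MIC alone. Colistin serially two-fold diluted in the compound-dosed suspension. MIC taken at 90% growth inhibition versus untreated wells. Fold change is colistin MIC alone over MIC with adjuvant. Duplicate, repeated at least twice.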

Klebsiella pneumoniae [3] = experiment: Potentiation of colistin-induced antibacterial activity against colistin-resistant Klebsiella pneumoniae B9 assessed as fold change in colistin MIC at 5 uM incubated for 16 hrs by broth microdilution method; assay type: functional; outline: as §1
Klebsiella pneumoniae [4] = experiment: Potentiation of colistin-induced antibacterial activity against colistin resistant Klebsiella pneumoniae F2210291 harbouring mcr-1 gene assessed as colistin MIC at 5 uM incubated for 16 hrs by broth microdilution method; assay type: functional; outline: as §1
Klebsiella pneumoniae [5] = experiment: Potentiation of colistin-induced antibacterial activity against colistin resistant Klebsiella pneumoniae C3 assessed as colistin MIC at 5 uM incubated for 16 hrs by broth microdilution method; assay type: functional; outline: as §1
Pseudomonas aeruginosa [6] = experiment: Antimicrobial activity against colistin resistant Pseudomonas aeruginosa TRPA 162 assessed as inhibition of microbial growth incubated for 16 hrs by broth microdilution method; assay type: functional, organism-based
Outline: (§2)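 Bacteria grown 6 h in cation-adjusted Mueller Hinton broth (CAMHB), subcultured to 5×10^5 CFU/mL. Compound added from DMSO stock and serially two-fold diluted in the culture. Incubated stationary at 37 °C for 16 h. MIC taken as the lowest concentration giving 90% growth inhibition versus untreated wells. Duplicate, repeated at least twice.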

Klebsiella pneumoniae [7] = experiment: Potentiation of colistin-induced antibacterial activity against colistin resistant Klebsiella pneumoniae I2 assessed as colistin MIC at 5 uM incubated for 16 hrs by broth microdilution method; assay type: functional; outline: as §1
Klebsiella pneumoniae [8] = experiment: Potentiation of colistin-induced antibacterial activity against colistin-resistant Klebsiella pneumoniae B9 assessed as colistin MIC at 3 uM incubated for 16 hrs by broth microdilution method; assay type: functional; outline: as §1
Klebsiella pneumoniae [9] = experiment: Potentiation of colistin-induced antibacterial activity against colistin-resistant Klebsiella pneumoniae B9 assessed as fold change in colistin MIC at 3 uM incubated for 16 hrs by broth microdilution method; assay type: functional; outline: as §1
Pseudomonas aeruginosa [10] = experiment: Potentiation of colistin-induced antimicrobial activity against colistin-resistant Pseudomonas aeruginosa TRPA 162 assessed as colistin MIC at 5 uM incubated for 16 hrs by broth microdilution method; assay type: functional; outline: as §1
Klebsiella pneumoniae [11] = experiment: Potentiation of colistin-induced antibacterial activity against colistin-resistant Klebsiella pneumoniae B9 assessed as colistin MIC at 1 uM incubated for 16 hrs by broth microdilution method; assay type: functional; outline: as §1
Escherichia coli [12] = experiment: Potentiation of colistin-induced antimicrobial activity against colistin resistant Escherichia coli 25922 harbouring mcr-1 gene assessed as colistin MIC at 5 uM incubated for 16 hrs by broth microdilution method; assay type: functional; outline: as §1
Klebsiella pneumoniae [13] = experiment: Potentiation of colistin-induced antibacterial activity against colistin resistant Klebsiella pneumoniae F9 assessed as colistin MIC at 5 uM incubated for 16 hrs by broth microdilution method; assay type: functional; outline: as §1
Acinetobacter baumannii [14] = experiment: Potentiation of colistin-induced antimicrobial activity against colistin resistant Acinetobacter baumannii 3941 assessed as assessed as colistin MIC at 5 uM incubated for 16 hrs by broth microdilution method; assay type: functional; outline: as §1
Escherichia coli [15] = experiment: Antimicrobial activity against colistin resistant Escherichia coli 25922 harbouring mcr-1 gene assessed as inhibition of microbial growth incubated for 16 hrs by broth microdilution method; assay type: functional, organism-based; outline: as §2
Acinetobacter baumannii [16] = experiment: Antimicrobial activity against colistin resistant Acinetobacter baumannii 3941 assessed as inhibition of microbial growth incubated for 16 hrs by broth microdilution method; assay type: functional, organism-based; outline: as §2
Klebsiella pneumoniae [17] = experiment: Potentiation of colistin-induced antibacterial activity against colistin-resistant Klebsiella pneumoniae B9 assessed as fold change in colistin MIC at 1 uM incubated for 16 hrs by broth microdilution method; assay type: functional; outline: as §1

Row | SMILES | MIC (Klebsiella pneumoniae [1]) [µM] | MIC (Klebsiella pneumoniae [2]) [µg/mL] | fold change (FC) (Klebsiella pneumoniae [3]) | other results
1 | O=C1Nc2cc(Br)ccc2/C1=C1/Nc2cc(F)ccc2/C1=N\O | > 200 | > 16 | – | –
2 | O=C1Nc2cc(Br)ccc2/C1=C1/Nc2ccc(C(F)(F)F)cc2/C1=N\O | > 200 | 8 | 64 | –
3 | O=C1Nc2cc(Br)ccc2/C1=C1/Nc2c(Cl)cc(Cl)cc2/C1=N\O | > 200 | > 16 | – | –
4 | O=C1Nc2ccccc2/C1=C1/Nc2ccccc2/C1=N\O | > 200 | > 16 | – | –
5 | O=C1Nc2ccc(Cl)cc2/C1=C1/Nc2ccccc2/C1=N\O | > 200 | > 16 | – | –
6 | O=C1Nc2cc(Br)ccc2/C1=C1/Nc2cc(Br)ccc2/C1=N\O | > 200 | 8 | 64 | –
7 | O=C1Nc2cc(Br)ccc2/C1=C1/Nc2c(cccc2-c2ccccc2)/C1=N\O | > 200 | > 16 | – | –
8 | O=C1Nc2cc(Br)ccc2/C1=C1/Nc2cc(Cl)c(Cl)cc2/C1=N\O | > 200 | > 16 | – | –
9 | O=C1Nc2cc(Br)ccc2/C1=C1/Nc2ccccc2/C1=N\O [6BIO] | > 200 | 1 | 512 | MIC (Klebsiella pneumoniae [4]): 2 µg/mL; MIC (Klebsiella pneumoniae [5]): 4 µg/mL; Activity (Pseudomonas aeruginosa [6]): inactive; MIC (Klebsiella pneumoniae [7]): 8 µg/mL; MIC (Klebsiella pneumoniae [8]): 32 µg/mL; fold change (FC) (Klebsiella pneumoniae [9]): 16; MIC (Pseudomonas aeruginosa [10]): > 16 µg/mL; MIC (Klebsiella pneumoniae [11]): > 64 µg/mL; MIC (Escherichia coli [12]): 2 µg/mL; MIC (Klebsiella pneumoniae [13]): 4 µg/mL; MIC (Acinetobacter baumannii [14]): > 16 µg/mL; Activity (Escherichia coli [15]): inactive; Activity (Acinetobacter baumannii [16]): inactive
10 | O=C1Nc2cc(Br)ccc2/C1=C1/Nc2cc(F)c(F)cc2/C1=N\O | > 200 | 1 | 512 | MIC (Klebsiella pneumoniae [8]): 4 µg/mL; fold change (FC) (Klebsiella pneumoniae [9]): 128; MIC (Klebsiella pneumoniae [11]): > 64 µg/mL
11 | Cc1ccc2c(c1)NC(=O)/C2=C1\Nc2ccccc2\C1=N/O | > 200 | > 16 | – | –
12 | COc1ccc2c(c1)NC(=O)/C2=C1\Nc2ccccc2\C1=N/O | > 200 | > 16 | – | –
13 | O=C1Nc2cc(Br)ccc2/C1=C1/Nc2c(cccc2C(F)(F)F)/C1=N\O | > 200 | 2 | 256 | MIC (Klebsiella pneumoniae [8]): 4 µg/mL; fold change (FC) (Klebsiella pneumoniae [9]): 128; MIC (Klebsiella pneumoniae [11]): 64 µg/mL
14 | O=C1Nc2cc(F)ccc2/C1=C1/Nc2ccccc2/C1=N\O | > 200 | > 16 | – | –
15 | O=C1Nc2cc(C(F)(F)F)ccc2/C1=C1/Nc2ccccc2/C1=N\O | > 200 | 8 | 64 | –
16 | O=C1Nc2cc(Br)ccc2/C1=C1/Nc2ccc(F)cc2/C1=N\O | > 200 | 2 | 256 | MIC (Klebsiella pneumoniae [8]): 32 µg/mL; fold change (FC) (Klebsiella pneumoniae [9]): 16; MIC (Klebsiella pneumoniae [11]): > 64 µg/mL
17 | O=C1Nc2cc(Br)ccc2/C1=C1/Nc2ccc(-c3ccccc3)cc2/C1=N\O | > 200 | > 16 | – | –
18 | O=C1Nc2cc(Br)ccc2/C1=C1/Nc2c(Br)cccc2/C1=N\O | > 200 | 1 | 512 | MIC (Klebsiella pneumoniae [4]): 2 µg/mL; MIC (Klebsiella pneumoniae [5]): 4 µg/mL; Activity (Pseudomonas aeruginosa [6]): inactive; MIC (Klebsiella pneumoniae [7]): 4 µg/mL; fold change (FC) (Klebsiella pneumoniae [17]): 16; MIC (Klebsiella pneumoniae [8]): 2 µg/mL; fold change (FC) (Klebsiella pneumoniae [9]): 256; MIC (Pseudomonas aeruginosa [10]): > 16 µg/mL; MIC (Klebsiella pneumoniae [11]): 32 µg/mL; MIC (Escherichia coli [12]): 1 µg/mL; MIC (Klebsiella pneumoniae [13]): 4 µg/mL; MIC (Acinetobacter baumannii [14]): > 16 µg/mL; Activity (Escherichia coli [15]): inactive; Activity (Acinetobacter baumannii [16]): inactive
19 | O=C1Nc2cc(Cl)ccc2/C1=C1/Nc2ccccc2/C1=N\O | > 200 | 4 | 128 | –
20 | O=C1Nc2cc(Br)ccc2/C1=C1/Nc2ccc(Br)cc2/C1=N\O | > 200 | 4 | 128 | –
21 | O=C1Nc2c(Br)cccc2/C1=C1/Nc2ccccc2/C1=N\O | > 200 | > 16 | – | –
22 | Cc1ccc2c(c1)C(=N\O)/C(=C1/C(=O)Nc3cc(Br)ccc31)N2 | – | > 16 | – | –
23 | Cc1cccc2c1NC(=C1\C(=O)Nc3cc(Br)ccc31)/C2=N/O | > 200 | 4 | 128 | –
24 | O=C1Nc2c(Cl)cccc2/C1=C1/Nc2ccccc2/C1=N\O | > 200 | > 16 | – | –
25 | O=C1Nc2cc(Br)ccc2/C1=C1/Nc2ccc(Cl)cc2/C1=N\O | > 200 | 2 | 256 | MIC (Klebsiella pneumoniae [8]): 16 µg/mL; fold change (FC) (Klebsiella pneumoniae [9]): 32; MIC (Klebsiella pneumoniae [11]): > 64 µg/mL
26 | O=C1Nc2ccc(Br)cc2/C1=C1/Nc2ccccc2/C1=N\O [INDIRUBIN 2] | > 200 | > 16 | – | –
27 | O=C1Nc2cc(Br)ccc2/C1=C1/Nc2c(Cl)cccc2/C1=N\O | > 200 | 1 | 512 | MIC (Klebsiella pneumoniae [4]): 2 µg/mL; MIC (Klebsiella pneumoniae [5]): 4 µg/mL; Activity (Pseudomonas aeruginosa [6]): inactive; MIC (Klebsiella pneumoniae [7]): 4 µg/mL; fold change (FC) (Klebsiella pneumoniae [17]): 16; MIC (Klebsiella pneumoniae [8]): 2 µg/mL; fold change (FC) (Klebsiella pneumoniae [9]): 256; MIC (Pseudomonas aeruginosa [10]): > 16 µg/mL; MIC (Klebsiella pneumoniae [11]): 32 µg/mL; MIC (Escherichia coli [12]): 2 µg/mL; MIC (Klebsiella pneumoniae [13]): 4 µg/mL; MIC (Acinetobacter baumannii [14]): > 16 µg/mL; Activity (Escherichia coli [15]): inactive; Activity (Acinetobacter baumannii [16]): inactive
28 | O=C1Nc2cc(Br)ccc2/C1=C1/Nc2c(F)cccc2/C1=N\O | > 200 | 2 | 256 | MIC (Klebsiella pneumoniae [4]): 2 µg/mL; MIC (Klebsiella pneumoniae [5]): 4 µg/mL; Activity (Pseudomonas aeruginosa [6]): inactive; MIC (Klebsiella pneumoniae [7]): 4 µg/mL; MIC (Klebsiella pneumoniae [8]): 2 µg/mL; fold change (FC) (Klebsiella pneumoniae [9]): 256; MIC (Pseudomonas aeruginosa [10]): > 16 µg/mL; MIC (Klebsiella pneumoniae [11]): > 64 µg/mL; MIC (Escherichia coli [12]): 2 µg/mL; MIC (Klebsiella pneumoniae [13]): 4 µg/mL; MIC (Acinetobacter baumannii [14]): > 16 µg/mL; Activity (Escherichia coli [15]): inactive; Activity (Acinetobacter baumannii [16]): inactive
29 | O=C1Nc2ccccc2/C1=C1/Nc2c(Cl)cccc2/C1=N\O | > 200 | > 16 | – | –
